# Test results from ChEMBL document CHEMBL4004831, “Naphthalene diimide-polyamine hybrids as antiproliferative agents: Focus on the architecture of the polyamine chains” (Eur J Med Chem, 2017).
# Key:
# NCI-H23 = assay: Growth inhibition of human NCI-H23 cells incubated for 48 hrs by sulforhodamine B assay; assay type: functional; details: NCI-H23, 48 h
# Homo sapiens = organism: Homo sapiens; assay: Stabilization of 5'Dabcyl/3'FAM labeled human telomeric sequence G-quadruplex DNA assessed as increase in melting temperature at 2.5 uM pretreated for 5 mins at 30 degreeC followed by 5 mins incubation at 95 degreeC by fluorescence assay
# Summary of the method: (§1)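 FRET melting in LiP buffer (10 mM LiOH, 50 mM KCl, pH 7.0 with H3PO4), ex 488 nm, em 520 nm. Samples were held 5 min at 30 °C, heated at 1 °C/min to 95 °C, held 5 min, then re-annealed. Tm came from first derivatives; ΔTm = shift with ligand at 2.5; at least three runs.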
# RXF 393 = assay: Growth inhibition of human RXF393 cells incubated for 48 hrs by sulforhodamine B assay; assay type: functional; details: RXF 393, 48 h
# UACC-257 = assay: Growth inhibition of human UACC257 cells incubated for 48 hrs by sulforhodamine B assay; assay type: functional; details: UACC-257, 48 h
# SF-295 = assay: Growth inhibition of human SF295 cells incubated for 48 hrs by sulforhodamine B assay; assay type: functional; details: SF-295, 48 h
# OVCAR-3 = assay: Growth inhibition of human OVCAR3 cells incubated for 48 hrs by sulforhodamine B assay; assay type: functional; details: OVCAR-3, 48 h
# SK-MEL-5 = assay: Growth inhibition of human SK-MEL-5 cells incubated for 48 hrs by sulforhodamine B assay; assay type: functional; details: SK-MEL-5, 48 h
# SNB-19 = assay: Growth inhibition of human SNB19 cells incubated for 48 hrs by sulforhodamine B assay; assay type: functional; details: SNB-19, 48 h
# MDA-MB-435 = assay: Growth inhibition of human MDA-MB-435 cells incubated for 48 hrs by sulforhodamine B assay; assay type: functional; details: MDA-MB-435, 48 h
# MDA-MB-231 = assay: Growth inhibition of human MDA-MB-231 cells incubated for 48 hrs by sulforhodamine B assay; assay type: functional; details: MDA-MB-231, 48 h
# SN12C = assay: Growth inhibition of human SN12C cells incubated for 48 hrs by sulforhodamine B assay; assay type: functional
# COLO 205 = assay: Growth inhibition of human COLO205 cells incubated for 48 hrs by sulforhodamine B assay; assay type: functional; details: COLO 205, 48 h
# UO-31 = assay: Growth inhibition of human UO31 cells incubated for 48 hrs by sulforhodamine B assay; assay type: functional; details: UO-31, 48 h
# SK-MEL-2 = assay: Growth inhibition of human SK-MEL-2 cells incubated for 48 hrs by sulforhodamine B assay; assay type: functional; details: SK-MEL-2, 48 h
# RPMI-8226 = assay: Growth inhibition of human RPMI8226 cells incubated for 48 hrs by sulforhodamine B assay; assay type: functional; details: RPMI-8226, 48 h
# HCT-15 = assay: Growth inhibition of human HCT15 cells incubated for 48 hrs by sulforhodamine B assay; assay type: functional; details: HCT-15, 48 h
# SR = assay: Growth inhibition of human SR cells incubated for 48 hrs by sulforhodamine B assay; assay type: functional
# SF-268 = assay: Growth inhibition of human SF268 cells incubated for 48 hrs by sulforhodamine B assay; assay type: functional; details: SF-268, 48 h
# BT-549 = assay: Growth inhibition of human BT549 cells incubated for 48 hrs by sulforhodamine B assay; assay type: functional; details: BT-549, 48 h
# ACHN = assay: Growth inhibition of human ACHN cells incubated for 48 hrs by sulforhodamine B assay; assay type: functional
# T47D = assay: Growth inhibition of human T47D cells incubated for 48 hrs by sulforhodamine B assay; assay type: functional
# OVCAR-8 = assay: Growth inhibition of human OVCAR8 cells incubated for 48 hrs by sulforhodamine B assay; assay type: functional; details: OVCAR-8, 48 h
# 786-0 = assay: Growth inhibition of human 786-0 cells incubated for 48 hrs by sulforhodamine B assay; assay type: functional; details: 786-0, 48 h
# SW-620 = assay: Growth inhibition of human SW620 cells incubated for 48 hrs by sulforhodamine B assay; assay type: functional; details: SW-620, 48 h
# SK-MEL-28 = assay: Growth inhibition of human SK-MEL-28 cells incubated for 48 hrs by sulforhodamine B assay; assay type: functional; details: SK-MEL-28, 48 h
# M14 = assay: Growth inhibition of human M14 cells incubated for 48 hrs by sulforhodamine B assay; assay type: functional; details: M14, 48 h
# TK-10 = assay: Growth inhibition of human TK10 cells incubated for 48 hrs by sulforhodamine B assay; assay type: functional; details: TK-10, 48 h
# OVCAR-4 = assay: Growth inhibition of human OVCAR4 cells incubated for 48 hrs by sulforhodamine B assay; assay type: functional; details: OVCAR-4, 48 h
# OVCAR-5 = assay: Growth inhibition of human OVCAR5 cells incubated for 48 hrs by sulforhodamine B assay; assay type: functional; details: OVCAR-5, 48 h
# SNB-75 = assay: Growth inhibition of human SNB75 cells incubated for 48 hrs by sulforhodamine B assay; assay type: functional; details: SNB-75, 48 h
# LOX IMVI = assay: Growth inhibition of human LOXIMVI cells incubated for 48 hrs by sulforhodamine B assay; assay type: functional
# HCT-116 = assay: Growth inhibition of human HCT116 cells incubated for 48 hrs by sulforhodamine B assay; assay type: functional; details: HCT-116, 48 h
# HOP-92 = assay: Growth inhibition of human HOP92 cells incubated for 48 hrs by sulforhodamine B assay; assay type: functional; details: HOP-92, 48 h
# [1] = Stabilization of 5'Dabcyl/3'FAM labeled duplex DNA (unknown origin) assessed as increase in melting temperature at 2.5 uM pretreated for 5 mins at 30 degreeC followed by 5 mins incubation at 95 degreeC by fluorescence assay; summary of the method: as §1
# HOP-62 = assay: Growth inhibition of human HOP62 cells incubated for 48 hrs by sulforhodamine B assay; assay type: functional; details: HOP-62, 48 h
# NCI-H322M = assay: Growth inhibition of human NCI-H322M cells incubated for 48 hrs by sulforhodamine B assay; assay type: functional
# CCRF-CEM = assay: Growth inhibition of human CCRF-CEM cells incubated for 48 hrs by sulforhodamine B assay; assay type: functional
# A549 = assay: Growth inhibition of human A549/ATCC cells incubated for 48 hrs by sulforhodamine B assay; assay type: functional; details: A549, 48 h
# NCI-H226 = assay: Growth inhibition of human NCI-H226 cells incubated for 48 hrs by sulforhodamine B assay; assay type: functional; details: NCI-H226, 48 h
# UACC-62 = assay: Growth inhibition of human UACC62 cells incubated for 48 hrs by sulforhodamine B assay; assay type: functional; details: UACC-62, 48 h
# HCC 2998 = assay: Growth inhibition of human HCC2998 cells incubated for 48 hrs by sulforhodamine B assay; assay type: functional; details: HCC 2998, 48 h
# DU-145 = assay: Growth inhibition of human DU145 cells incubated for 48 hrs by sulforhodamine B assay; assay type: functional; details: DU-145, 48 h
# HT-29 = assay: Growth inhibition of human HT-29 cells incubated for 48 hrs by sulforhodamine B assay; assay type: functional; details: HT-29, 48 h
structure (smiles),measurement,setting,value
CNCCCNCCCN1C(=O)c2ccc3c4c(ccc(c24)C1=O)C(=O)N(CCCNCc1ccccc1OC)C3=O,GI50,NCI-H23,1.26 µM
same,ΔTm,Homo sapiens,18 °C
same,GI50,RXF 393,1.89 µM
same,GI50,UACC-257,1.35 µM
same,GI50,SF-295,0.894 µM
same,GI50,OVCAR-3,1.37 µM
same,GI50,SK-MEL-5,1.1 µM
same,GI50,SNB-19,1.68 µM
same,GI50,MDA-MB-435,1.07 µM
same,GI50,MDA-MB-231,2.9 µM
same,GI50,SN12C,1.46 µM
same,GI50,COLO 205,0.498 µM
same,GI50,UO-31,5.88 µM
same,GI50,SK-MEL-2,1.75 µM
same,GI50,RPMI-8226,1.64 µM
same,GI50,HCT-15,2.36 µM
same,GI50,SR,0.27 µM
same,GI50,SF-268,1.03 µM
same,GI50,BT-549,5.03 µM
same,GI50,ACHN,0.5 µM
same,GI50,T47D,1.25 µM
same,GI50,OVCAR-8,0.797 µM
same,GI50,786-0,1.27 µM
same,GI50,SW-620,0.365 µM
same,GI50,SK-MEL-28,1.01 µM
same,GI50,M14,1.32 µM
same,GI50,TK-10,2.58 µM
same,GI50,OVCAR-4,0.641 µM
same,GI50,OVCAR-5,1.25 µM
same,GI50,SNB-75,1.11 µM
same,GI50,LOX IMVI,1.52 µM
same,GI50,HCT-116,0.27 µM
same,GI50,HOP-92,2.13 µM
same,ΔTm,[1],9.5 °C
same,GI50,HOP-62,1.24 µM
same,GI50,NCI-H322M,2.22 µM
same,GI50,CCRF-CEM,0.465 µM
same,GI50,A549,0.577 µM
same,GI50,NCI-H226,1.42 µM
same,GI50,UACC-62,1.52 µM
same,GI50,HCC 2998,1.93 µM
same,GI50,DU-145,1.05 µM
same,GI50,HT-29,0.381 µM
COc1ccccc1CNCCCN1C(=O)c2ccc3c4c(ccc(c24)C1=O)C(=O)N(CCCN)C3=O,GI50,NCI-H23,1.34 µM
same,ΔTm,Homo sapiens,1.4 °C
same,GI50,RXF 393,0.377 µM
same,GI50,UACC-257,0.424 µM
same,GI50,SF-295,1.43 µM
same,GI50,OVCAR-3,0.301 µM
same,GI50,SK-MEL-5,0.246 µM
same,GI50,SNB-19,1.51 µM
same,GI50,MDA-MB-435,0.196 µM
same,GI50,MDA-MB-231,1.59 µM
same,GI50,SN12C,1.17 µM
same,GI50,COLO 205,0.57 µM
same,GI50,UO-31,1.5 µM
same,GI50,SK-MEL-2,1.44 µM
same,GI50,RPMI-8226,1.11 µM
same,GI50,HCT-15,1.41 µM
same,GI50,SR,0.167 µM
same,GI50,SF-268,1.23 µM
same,GI50,BT-549,1.66 µM
same,GI50,ACHN,1.66 µM
same,GI50,T47D,1.17 µM
same,GI50,OVCAR-8,0.421 µM
same,GI50,786-0,1.94 µM
same,GI50,SW-620,0.442 µM
same,GI50,SK-MEL-28,1.73 µM
same,GI50,M14,1.06 µM
same,GI50,TK-10,1.64 µM
same,GI50,OVCAR-4,0.257 µM
same,GI50,OVCAR-5,1.95 µM
same,GI50,SNB-75,1.58 µM
same,GI50,LOX IMVI,0.526 µM
same,GI50,HCT-116,0.394 µM
same,GI50,HOP-92,2.1 µM
same,ΔTm,[1],6.7 °C
same,GI50,HOP-62,1.24 µM
same,GI50,NCI-H322M,1.66 µM
same,GI50,CCRF-CEM,0.433 µM
same,GI50,A549,1.76 µM
same,GI50,NCI-H226,1.78 µM
same,GI50,UACC-62,0.369 µM
same,GI50,HCC 2998,1.86 µM
same,GI50,DU-145,1.38 µM
same,GI50,HT-29,1.31 µM
CNCCCNCCCCNCCCN1C(=O)c2ccc3c4c(ccc(c24)C1=O)C(=O)N(CCCNCc1ccccc1OC)C3=O,GI50,NCI-H23,2.99 µM
same,ΔTm,Homo sapiens,26.1 °C
same,GI50,RXF 393,3.82 µM
same,GI50,UACC-257,1.25 µM
same,GI50,SF-295,1.33 µM
same,GI50,OVCAR-3,2.93 µM
same,GI50,SK-MEL-5,0.813 µM
same,GI50,SNB-19,3.79 µM
same,GI50,MDA-MB-435,0.795 µM
same,GI50,MDA-MB-231,4.63 µM
same,GI50,SN12C,2.95 µM
same,GI50,COLO 205,1.38 µM
same,GI50,UO-31,4.31 µM
same,GI50,SK-MEL-2,4.46 µM
same,GI50,RPMI-8226,3 µM
same,GI50,HCT-15,4.27 µM
same,GI50,SR,4.42 µM
same,GI50,SF-268,3.51 µM
same,GI50,BT-549,3.4 µM
same,GI50,ACHN,2.86 µM
same,GI50,T47D,0.342 µM
same,GI50,OVCAR-8,2.89 µM
same,GI50,786-0,3.36 µM
same,GI50,SW-620,2.16 µM
same,GI50,SK-MEL-28,1.4 µM
same,GI50,M14,2.63 µM
same,GI50,TK-10,4.08 µM
same,GI50,OVCAR-4,1.7 µM
same,GI50,OVCAR-5,5.35 µM
same,GI50,SNB-75,1.05 µM
same,GI50,LOX IMVI,3.03 µM
same,GI50,HCT-116,2.04 µM
same,GI50,HOP-92,2.21 µM
same,ΔTm,[1],17.1 °C
same,GI50,HOP-62,2.33 µM
same,GI50,NCI-H322M,2.21 µM
same,GI50,CCRF-CEM,2.77 µM
same,GI50,A549,3.45 µM
same,GI50,NCI-H226,2.17 µM
same,GI50,UACC-62,0.711 µM
same,GI50,HCC 2998,3.12 µM
same,GI50,DU-145,5.09 µM
same,GI50,HT-29,3.36 µM
